According to ChEMBL document CHEMBL1671850, “Discovery of a benzo[e]pyrimido-[5,4-b][1,4]diazepin-6(11H)-one as a Potent and Selective Inhibitor of Big MAP Kinase 1” (ACS Med Chem Lett, 2011):

Key:
[1] = molecular target: Protein-tyrosine kinase 6 (Homo sapiens) (UniProt Q13882); experiment: Binding affinity to BRK at 10 uM by immobilized ligand displacement assay
Summary of the method: (§1)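 Ambit KINOMEScan competition binding panel (402 kinases). Kinase displacement from an immobilized ligand is read relative to a DMSO control. Hits are kinases showing more than […] displacement. The text gives the test concentration as 10 μM.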

[2] = test system: Tyrosine-protein kinase ABL1 (Homo sapiens), P00519 [F317I]; experiment: Binding affinity to ABL1 F317I mutant at 10 uM by immobilized ligand displacement assay; summary of the method: as §1
[3] = molecular target: Cyclin-G-associated kinase (Homo sapiens) (UniProt O14976); experiment: Binding affinity to GAK at 10 uM by immobilized ligand displacement assay; summary of the method: as §1
[4] = molecular target: Myosin light chain kinase family member 4 (Homo sapiens) (UniProt Q86YV6); experiment: Binding affinity to MYLK4 at 10 uM by immobilized ligand displacement assay; summary of the method: as §1
[5] = test system: Mast/stem cell growth factor receptor Kit (Homo sapiens), P10721 [L576P]; experiment: Binding affinity to KIT L576P mutant at 10 uM by immobilized ligand displacement assay; summary of the method: as §1
[6] = molecular target: Macrophage colony-stimulating factor 1 receptor (Homo sapiens) (UniProt P07333); experiment: Binding affinity to c-FMS at 10 uM by immobilized ligand displacement assay; summary of the method: as §1
[7] = molecular target: Mitogen-activated protein kinase 7 (Homo sapiens, UniProt Q13164); experiment: Inhibition of EGF-induced BMK1 autophosphorylation in human HeLa cells by SDS-PAGE analysis; assay type: cell-based
[8] = molecular target: Serine/threonine-protein kinase DCLK1 (Homo sapiens, UniProt O15075); experiment: Binding affinity to DCAMKL1 by immobilized ligand displacement assay
Summary of the method: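 Dissociation constant (Kd) measured in the Ambit KINOMEScan competition binding format, which reads kinase displacement from an immobilized ligand.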

[9] = molecular target: Serine/threonine-protein kinase DCLK2 (Homo sapiens, UniProt Q8N568); experiment: Binding affinity to DCAMKL2 by immobilized ligand displacement assay
Summary of the method: (§2)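 KINOMEscan-type competition binding: displacement of kinase from an immobilized ligand; Kd values determined for individual kinases.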

[10] = molecular target: Non-receptor tyrosine-protein kinase TNK1 (Homo sapiens, UniProt Q13470); experiment: Binding affinity to TNK1 by immobilized ligand displacement assay; summary of the method: as §2
[11] = Plasma clearance in rat at 1 mg/kg, iv; assay type: ADME, organism-based; parameters: dose 1 mg/kg, route intravenous
Summary of the method: (§3)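 Single-dose pharmacokinetics: rats given 1 mg/kg intravenous or 2 mg/kg oral; mice given 1 mg/kg intravenous or 10 mg/kg oral. Plasma concentration profiles yield Tmax, Cmax, AUC0-∞, half-life, plasma clearance, Vss and oral bioavailability.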

[12] = AUC (0 to infinity) in rat at 1 mg/kg, iv; assay type: ADME, organism-based; parameters: time infinity, dose 1 mg/kg, route intravenous; settings: plasma; summary of the method: as §3
[13] = Plasma clearance in rat at 2 mg/kg, po; assay type: ADME, organism-based; parameters: dose 2 mg/kg, route oral; summary of the method: as §3
Mus musculus = experiment: Toxicity in human HeLa cells xenografted mouse assessed as tolerability at 50 mg/kg ip bid for 28 days; assay type: organism-based; parameters: dose 50 mg/kg, route intraperitoneal; settings: in vivo
Summary of the method: (§4)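 HeLa cell xenograft in mice; tumor-bearing animals injected intraperitoneally with 50 mg/kg or vehicle solution twice daily for 28 days; tumor growth compared against vehicle.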

[14] = Tmax in rat at 2 mg/kg, po; assay type: ADME, organism-based; parameters: dose 2 mg/kg, route oral; settings: in vivo; summary of the method: as §3
[15] = AUC (0 to infinity) in rat at 2 mg/kg, po; assay type: ADME, organism-based; parameters: time infinity, dose 2 mg/kg, route oral; settings: plasma; summary of the method: as §3
HeLa = experiment: Antitumor activity against human HeLa cells xenografted in mouse assessed as inhibition of tumor growth at 50 mg/kg, ip bid for 28 days; assay type: functional; settings: route intraperitoneal; summary of the method: as §4
[16] = Cmax in rat at 1 mg/kg, iv; assay type: ADME, organism-based; parameters: dose 1 mg/kg, route intravenous; settings: in vivo; summary of the method: as §3
[17] = Oral bioavailability in rat at 2 mg/kg; assay type: ADME, organism-based; settings: in vivo; summary of the method: as §3
[18] = Cmax in rat at 2 mg/kg, po; assay type: ADME, organism-based; parameters: dose 2 mg/kg, route oral; settings: in vivo; summary of the method: as §3
Rattus norvegicus = experiment: Half life in rat at 2 mg/kg, po; assay type: ADME, organism-based; parameters: dose 2 mg/kg, route oral; settings: in vivo; summary of the method: as §3
[19] = Volume of distribution at steady state in rat at 1 mg/kg, iv; assay type: ADME, organism-based; parameters: dose 1 mg/kg, route intravenous; settings: in vivo, read-out: Vdss; summary of the method: as §3
[20] = Tmax in rat at 1 mg/kg, iv; assay type: ADME, organism-based; parameters: dose 1 mg/kg, route intravenous; settings: in vivo; summary of the method: as §3
[21] = Half life in rat at 1 mg/kg, iv; assay type: ADME, organism-based; parameters: dose 1 mg/kg, route intravenous; settings: in vivo; summary of the method: as §3
[22] = Cmax in mouse at 10 mg/kg, po; assay type: ADME, organism-based; parameters: dose 10 mg/kg, route oral; settings: in vivo; summary of the method: as §3
SK-N-AS = experiment: Antiproliferative activity against human SK-N-AS cells after 72 hrs; assay type: functional, cell-based
[23] = Oral bioavailability in mouse at 10 mg/kg; assay type: ADME, organism-based; settings: in vivo; summary of the method: as §3
[24] = Tmax in mouse at 10 mg/kg, po; assay type: ADME, organism-based; parameters: dose 10 mg/kg, route oral; settings: in vivo; summary of the method: as §3
PC-3 = experiment: Antiproliferative activity against human PC3 cells after 72 hrs; assay type: functional, cell-based; settings: PC-3, 72 h
[25] = Volume of distribution at steady state in mouse at 1 mg/kg, iv; assay type: ADME, organism-based; parameters: dose 1 mg/kg, route intravenous; settings: in vivo, read-out: Vdss; summary of the method: as §3
[26] = AUC (0 to infinity) in mouse at 1 mg/kg, iv; assay type: ADME, organism-based; parameters: time infinity, dose 1 mg/kg, route intravenous; settings: plasma; summary of the method: as §3
NCI-H1299 = experiment: Antiproliferative activity against human NCI-H1299 cells after 72 hrs; assay type: functional, cell-based; settings: NCI-H1299, 72 h
[27] = Half life in mouse at 1 mg/kg, iv; assay type: ADME, organism-based; parameters: dose 1 mg/kg, route intravenous; settings: in vivo; summary of the method: as §3
BPH-1 = experiment: Antiproliferative activity against human BPH1 cells after 72 hrs; assay type: functional, cell-based; settings: BPH-1, 72 h
AU565 = experiment: Antiproliferative activity against human AU565 cells after 72 hrs; assay type: functional, cell-based; settings: AU565, 72 h
NCI-H522 = experiment: Antiproliferative activity against human NCI-H522 cells after 72 hrs; assay type: functional, cell-based; settings: NCI-H522, 72 h
[28] = Plasma clearance in mouse at 1 mg/kg, iv; assay type: ADME, organism-based; parameters: dose 1 mg/kg, route intravenous; summary of the method: as §3
[29] = AUC (0 to infinity) in mouse at 10 mg/kg, po; assay type: ADME, organism-based; parameters: time infinity, dose 10 mg/kg, route oral; settings: plasma; summary of the method: as §3
MCF7 = experiment: Antiproliferative activity against human MCF7 cells after 72 hrs; assay type: functional, cell-based; settings: MCF7, 72 h

Mitogen-activated protein kinase 7, sequence (Q13164 whole entry): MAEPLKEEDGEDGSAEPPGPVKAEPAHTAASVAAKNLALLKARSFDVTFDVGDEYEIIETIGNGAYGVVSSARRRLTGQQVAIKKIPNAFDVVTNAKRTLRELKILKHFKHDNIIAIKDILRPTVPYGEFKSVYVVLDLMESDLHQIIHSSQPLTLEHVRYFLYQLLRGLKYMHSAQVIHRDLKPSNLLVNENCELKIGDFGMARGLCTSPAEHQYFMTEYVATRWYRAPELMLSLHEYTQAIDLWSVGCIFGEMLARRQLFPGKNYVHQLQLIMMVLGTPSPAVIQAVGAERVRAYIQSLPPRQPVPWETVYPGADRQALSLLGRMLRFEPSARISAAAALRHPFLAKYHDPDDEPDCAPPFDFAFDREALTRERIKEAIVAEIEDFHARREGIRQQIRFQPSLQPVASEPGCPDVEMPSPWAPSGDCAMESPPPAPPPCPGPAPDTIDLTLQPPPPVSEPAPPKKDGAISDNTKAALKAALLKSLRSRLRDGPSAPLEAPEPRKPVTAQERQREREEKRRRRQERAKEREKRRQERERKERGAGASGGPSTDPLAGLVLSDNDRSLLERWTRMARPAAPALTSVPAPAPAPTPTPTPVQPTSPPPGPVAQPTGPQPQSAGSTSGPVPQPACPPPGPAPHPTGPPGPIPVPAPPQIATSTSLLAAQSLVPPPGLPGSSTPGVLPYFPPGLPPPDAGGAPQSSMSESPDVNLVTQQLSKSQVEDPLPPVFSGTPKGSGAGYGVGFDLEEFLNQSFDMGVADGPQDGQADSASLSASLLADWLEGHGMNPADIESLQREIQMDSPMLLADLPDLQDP
Myosin light chain kinase family member 4 (Homo sapiens), sequence (Q86YV6 whole entry): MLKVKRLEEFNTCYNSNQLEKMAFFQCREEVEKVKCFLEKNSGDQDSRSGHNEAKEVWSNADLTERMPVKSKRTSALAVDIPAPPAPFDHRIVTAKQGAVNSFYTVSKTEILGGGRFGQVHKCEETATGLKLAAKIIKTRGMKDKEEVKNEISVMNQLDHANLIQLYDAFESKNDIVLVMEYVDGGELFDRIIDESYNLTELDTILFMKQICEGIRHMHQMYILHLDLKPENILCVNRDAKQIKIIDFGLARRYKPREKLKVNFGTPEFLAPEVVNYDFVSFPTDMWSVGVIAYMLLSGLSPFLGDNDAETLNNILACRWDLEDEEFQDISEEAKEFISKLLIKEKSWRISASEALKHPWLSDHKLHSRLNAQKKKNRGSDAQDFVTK
Non-receptor tyrosine-protein kinase TNK1, sequence (Q13470 whole entry): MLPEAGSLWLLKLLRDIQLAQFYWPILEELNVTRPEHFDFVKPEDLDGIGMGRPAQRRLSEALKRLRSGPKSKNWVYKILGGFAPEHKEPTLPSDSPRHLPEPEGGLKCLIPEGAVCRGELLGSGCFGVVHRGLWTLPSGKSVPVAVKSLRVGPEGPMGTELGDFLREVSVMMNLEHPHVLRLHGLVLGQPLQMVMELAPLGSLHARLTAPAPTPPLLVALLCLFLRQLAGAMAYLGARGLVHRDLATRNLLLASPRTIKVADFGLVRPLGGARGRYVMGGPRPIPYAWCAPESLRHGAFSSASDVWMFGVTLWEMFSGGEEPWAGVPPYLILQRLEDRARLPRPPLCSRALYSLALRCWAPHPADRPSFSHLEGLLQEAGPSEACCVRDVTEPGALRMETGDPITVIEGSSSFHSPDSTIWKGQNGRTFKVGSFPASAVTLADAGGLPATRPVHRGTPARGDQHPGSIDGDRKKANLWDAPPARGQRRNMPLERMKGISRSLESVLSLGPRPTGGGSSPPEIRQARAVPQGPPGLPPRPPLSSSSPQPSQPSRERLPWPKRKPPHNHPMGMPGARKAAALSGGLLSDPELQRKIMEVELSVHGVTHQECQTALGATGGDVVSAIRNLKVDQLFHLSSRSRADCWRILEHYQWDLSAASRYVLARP
Serine/threonine-protein kinase DCLK2, sequence (Q8N568 whole entry): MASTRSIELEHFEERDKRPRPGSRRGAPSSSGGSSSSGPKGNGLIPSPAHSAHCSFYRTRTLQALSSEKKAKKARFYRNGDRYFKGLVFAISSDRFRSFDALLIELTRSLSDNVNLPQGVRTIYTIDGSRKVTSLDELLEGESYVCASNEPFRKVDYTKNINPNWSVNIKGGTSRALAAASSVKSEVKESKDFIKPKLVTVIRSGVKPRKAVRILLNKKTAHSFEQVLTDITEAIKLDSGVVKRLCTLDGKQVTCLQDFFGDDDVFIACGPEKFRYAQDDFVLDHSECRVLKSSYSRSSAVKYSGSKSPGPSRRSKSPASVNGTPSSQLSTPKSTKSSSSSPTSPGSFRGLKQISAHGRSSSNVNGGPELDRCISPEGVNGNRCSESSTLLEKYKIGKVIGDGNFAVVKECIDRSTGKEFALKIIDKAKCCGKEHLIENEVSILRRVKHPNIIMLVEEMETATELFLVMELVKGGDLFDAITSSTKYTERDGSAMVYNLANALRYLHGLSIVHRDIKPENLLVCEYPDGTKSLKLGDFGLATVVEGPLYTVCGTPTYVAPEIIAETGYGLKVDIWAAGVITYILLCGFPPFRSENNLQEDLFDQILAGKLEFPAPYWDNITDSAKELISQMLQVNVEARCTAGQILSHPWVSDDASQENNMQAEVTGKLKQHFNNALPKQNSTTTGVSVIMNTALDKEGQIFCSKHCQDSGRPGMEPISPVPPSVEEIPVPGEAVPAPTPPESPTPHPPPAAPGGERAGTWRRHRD
Mast/stem cell growth factor receptor Kit (Homo sapiens), P10721 [L576P], sequence (P10721 whole entry L576P): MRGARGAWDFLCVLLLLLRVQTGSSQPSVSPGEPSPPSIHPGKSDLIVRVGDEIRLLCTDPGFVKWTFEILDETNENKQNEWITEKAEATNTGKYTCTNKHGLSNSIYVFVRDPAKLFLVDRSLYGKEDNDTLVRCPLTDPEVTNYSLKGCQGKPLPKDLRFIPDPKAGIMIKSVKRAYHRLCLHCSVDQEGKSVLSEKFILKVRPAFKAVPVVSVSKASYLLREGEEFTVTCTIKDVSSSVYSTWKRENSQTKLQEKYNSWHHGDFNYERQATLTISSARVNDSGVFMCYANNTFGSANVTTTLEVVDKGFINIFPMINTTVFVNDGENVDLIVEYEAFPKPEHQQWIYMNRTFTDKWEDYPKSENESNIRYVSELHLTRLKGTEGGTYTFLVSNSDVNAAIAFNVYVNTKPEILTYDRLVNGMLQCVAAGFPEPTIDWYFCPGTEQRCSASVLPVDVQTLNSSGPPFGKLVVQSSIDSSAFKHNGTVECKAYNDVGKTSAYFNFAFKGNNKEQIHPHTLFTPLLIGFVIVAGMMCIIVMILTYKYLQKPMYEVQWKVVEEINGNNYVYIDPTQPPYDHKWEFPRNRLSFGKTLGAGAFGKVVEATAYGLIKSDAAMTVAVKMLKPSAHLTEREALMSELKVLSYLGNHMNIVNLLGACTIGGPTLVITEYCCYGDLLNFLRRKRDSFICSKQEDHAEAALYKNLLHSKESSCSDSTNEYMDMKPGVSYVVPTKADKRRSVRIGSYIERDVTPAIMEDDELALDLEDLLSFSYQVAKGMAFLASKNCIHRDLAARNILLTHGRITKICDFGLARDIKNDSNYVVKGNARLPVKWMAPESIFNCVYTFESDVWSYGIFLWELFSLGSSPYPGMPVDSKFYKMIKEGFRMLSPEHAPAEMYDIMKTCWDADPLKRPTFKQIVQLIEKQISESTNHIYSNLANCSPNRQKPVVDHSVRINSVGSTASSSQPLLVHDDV
Cyclin-G-associated kinase (Homo sapiens), sequence (O14976 whole entry): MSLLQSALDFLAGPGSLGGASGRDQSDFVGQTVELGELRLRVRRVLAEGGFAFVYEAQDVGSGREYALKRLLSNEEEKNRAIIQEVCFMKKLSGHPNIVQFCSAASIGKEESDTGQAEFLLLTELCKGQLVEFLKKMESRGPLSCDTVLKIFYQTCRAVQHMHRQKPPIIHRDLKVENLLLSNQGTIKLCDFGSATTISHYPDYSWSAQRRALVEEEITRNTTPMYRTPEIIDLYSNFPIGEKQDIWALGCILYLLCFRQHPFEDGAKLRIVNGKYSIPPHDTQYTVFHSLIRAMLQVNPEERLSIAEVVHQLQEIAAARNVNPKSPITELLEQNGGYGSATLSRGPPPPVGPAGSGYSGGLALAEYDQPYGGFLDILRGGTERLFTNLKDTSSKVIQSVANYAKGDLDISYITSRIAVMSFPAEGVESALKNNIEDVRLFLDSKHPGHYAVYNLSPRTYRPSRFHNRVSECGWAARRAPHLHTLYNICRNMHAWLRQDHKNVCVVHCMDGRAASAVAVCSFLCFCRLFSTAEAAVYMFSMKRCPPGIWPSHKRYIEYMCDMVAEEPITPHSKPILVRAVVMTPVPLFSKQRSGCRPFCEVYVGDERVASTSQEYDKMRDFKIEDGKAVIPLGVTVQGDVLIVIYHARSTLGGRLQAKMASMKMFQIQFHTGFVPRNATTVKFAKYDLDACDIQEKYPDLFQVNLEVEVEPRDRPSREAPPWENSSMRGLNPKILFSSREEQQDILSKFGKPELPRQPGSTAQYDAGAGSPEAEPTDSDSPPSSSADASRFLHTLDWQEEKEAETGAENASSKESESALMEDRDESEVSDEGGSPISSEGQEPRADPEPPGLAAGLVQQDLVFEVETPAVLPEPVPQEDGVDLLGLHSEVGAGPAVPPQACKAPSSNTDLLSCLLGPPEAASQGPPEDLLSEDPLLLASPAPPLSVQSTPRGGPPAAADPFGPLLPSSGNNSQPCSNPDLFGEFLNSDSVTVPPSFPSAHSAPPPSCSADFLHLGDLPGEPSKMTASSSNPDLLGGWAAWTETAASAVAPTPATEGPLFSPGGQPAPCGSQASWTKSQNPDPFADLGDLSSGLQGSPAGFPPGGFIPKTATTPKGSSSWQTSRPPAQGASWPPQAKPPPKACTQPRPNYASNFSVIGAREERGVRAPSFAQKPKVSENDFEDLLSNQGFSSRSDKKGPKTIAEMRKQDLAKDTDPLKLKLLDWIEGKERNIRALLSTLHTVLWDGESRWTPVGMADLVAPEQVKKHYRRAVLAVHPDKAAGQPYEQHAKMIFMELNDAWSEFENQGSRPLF

COc1cc(N2CCN(C)CC2)ccc1Nc1ncc2c(n1)N(C)c1ccccc1C(=O)N2
inhibition [1]: > 90% | inhibition [2]: > 90% | inhibition [3]: > 90% | inhibition [4]: > 90% | inhibition [5]: > 90% | inhibition [6]: > 90%

CCN1c2ccccc2C(=O)N(C)c2cnc(Nc3ccc(N4CCN(C)CC4)cc3OC)nc21
IC50 [7]: 200 nM

COc1cc(N2CCN(C)CC2)ccc1Nc1ncc2c(n1)N(C(C)C)c1ccccc1C(=O)N2C
IC50 [7]: 230 nM

Cc1cc(N2CCN(C)CC2)ccc1Nc1ncc2c(n1)N(C)c1ccccc1C(=O)N2C
IC50 [7]: 280 nM

COc1cc(N2CCN(C)CC2)ccc1Nc1ncc2c(n1)N(C)c1ccccc1C(=O)N2C
Kd [8]: 1.2 nM | Kd [9]: 10 nM | Kd [10]: 29 nM

COc1cc(C(=O)NCCN(C)C)ccc1Nc1ncc2c(n1)N(C)c1ccccc1C(=O)N2C
IC50 [7]: 240 nM

COc1cc(N2CCN(C)CC2)ccc1Nc1ncc2c(n1)N(C)c1ccc(Cl)cc1C(=O)N2C
IC50 [7]: 1240 nM

CN1C(=O)c2ccccc2N(C)c2nc(Nc3ccc(S(N)(=O)=O)cc3)ncc21
IC50 [7]: 310 nM

COc1cc(N2CCN(C)CC2)ccc1Nc1ncc2c(n1)N(C)c1cc(F)ccc1C(=O)N2C
IC50 [7]: 1320 nM

COc1cc(N2CCC(O)CC2)ccc1Nc1ncc2c(n1)N(C)c1ccccc1C(=O)N2C
IC50 [7]: 240 nM

COc1cc(N2CCOCC2)ccc1Nc1ncc2c(n1)N(C)c1ccccc1C(=O)N2C
IC50 [7]: 260 nM

COc1cc(N2CCNCC2)ccc1Nc1ncc2c(n1)N(C)c1ccccc1C(=O)N2C
IC50 [7]: 230 nM

COc1cc(N2CCN(C)CC2)ccc1Nc1ncc2c(n1)N(C)c1ccc(C)cc1C(=O)N2C
IC50 [7]: 3100 nM

COc1cc(C2CCN(C)CC2)ccc1Nc1ncc2c(n1)N(C)c1ccccc1C(=O)N2C
IC50 [7]: 260 nM

COc1cc(N2CCN(C)CC2)ccc1Nc1ncc2c(n1)N(C1CCCC1)c1ccccc1C(=O)N2C
IC50 [7]: 200 nM

COc1cc(C(=O)NC2CCN(C)CC2)ccc1Nc1ncc2c(n1)N(C)c1ccccc1C(=O)N2C
IC50 [7]: 320 nM

CCOc1cc(N2CCC(O)CC2)ccc1Nc1ncc2c(n1)N(C)c1ccccc1C(=O)N2C
clearance [11]: 25.5 mL/min/kg | AUC(0-inf) [12]: 658 ng·h/mL | CL/F [13]: 37 mL/min/kg | Activity (Mus musculus): Non-toxic | Tmax [14]: 0.5 h | AUC(0-inf) [15]: 903 ng·h/mL | inhibition in vivo at 50 mg/kg (HeLa): 95% | Cmax [16]: 439 ng/mL | bioavailability [17]: 68.6% | Cmax [18]: 247 ng/mL | t1/2 (Rattus norvegicus): 3.4 h | Vd [19]: 3.4 L/kg | Tmax [20]: 4.8 min | half-life [21]: 2 h

COc1cc(N2CCN(C)CC2)ccc1Nc1ncc2c(n1)N(C)c1cc(Cl)ccc1C(=O)N2C
IC50 [7]: 11400 nM

COc1cc(C(=O)N2CCC(N3CCCC3)CC2)ccc1Nc1ncc2c(n1)N(C)c1ccccc1C(=O)N2C
IC50 [7]: 130 nM | Cmax [22]: 1290 ng/mL | EC50 (SK-N-AS): 4400 nM | bioavailability [23]: 86.6% | Tmax [24]: 2 h | EC50 (PC-3): 3600 nM | Vd [25]: 5.36 L/kg | AUC(0-inf) [26]: 907 ng·h/mL | EC50 (NCI-H1299): 4200 nM | half-life [27]: 2.62 h | EC50 (BPH-1): 1600 nM | EC50 (AU565): > 10000 nM | EC50 (NCI-H522): 950 nM | clearance [28]: 18.4 mL/min/kg | AUC(0-inf) [29]: 7870 ng·h/mL | EC50 (MCF7): > 10000 nM
